Sampled rows, rich in hits. Any-hit rate of the full collection: about 3.4%.
PolyA inh – polyadenylation inhibitors in yeast reporter cells, primary screen, luminescence, S. cerevisiae. AID 1875, 2009. activity score, % at 12 µM. actives 0.02% (n = 300,000). S. cerevisiae SKY197-pL101 polyadenylation reporter, beta-gal luminescence; efflux-impaired pdr1/pdr3 knockout yeast; score 100 = 6 SD above DMSO;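 active = lowest replicate activity score at least 50, where 100 means six control SD above control mean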;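 also: yeast exposed to compound for 9 h at 30 °C; higher score means more reporter readthrough which indicates perturbed polyadenylation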
A3G deaminase – APOBEC3G DNA deaminase inhibitors, primary screen, biochemical, fluorescence, single-stranded DNA substrate, uHTS; recombinant A3G, ssDNA deamination FAM/TAMRA fluorescence; inhibition, % at 20 µM; actives 0.28% (n = 330,000); AID 493012, 2011;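 active = inhibition of at least 40% at 20 µM, with no more than 30% in the related APOBEC3A deaminase screen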
AHR act – AHR activators, primary screen, cell-based, luminescence, luciferase reporter, human; activation, % at 5 µM; Aryl hydrocarbon receptor (Homo sapiens), P35869; AHR-responsive luciferase reporter cells; actives 2.5% (n = 320,000); in the data active = activation above about 47%
APOBEC3A inh – APOBEC3A ssDNA deaminase inhibitors, primary screen, selectivity assay for APOBEC3G inhibitor project, biochemical, FAM/TAMRA oligo cleavage fluorescence; DNA dC->dU-editing enzyme APOBEC-3A (Homo sapiens), P31941; recombinant A3A, FAM/TAMRA ssDNA deamination fluorescence; inhibition, % at 20 µM; actives 0.41% (n = 330,000);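 active = at least 40% inhibition at 20 µM here, with at most 30% in a related deaminase screen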
Target sequence (P31941 whole entry, looked up): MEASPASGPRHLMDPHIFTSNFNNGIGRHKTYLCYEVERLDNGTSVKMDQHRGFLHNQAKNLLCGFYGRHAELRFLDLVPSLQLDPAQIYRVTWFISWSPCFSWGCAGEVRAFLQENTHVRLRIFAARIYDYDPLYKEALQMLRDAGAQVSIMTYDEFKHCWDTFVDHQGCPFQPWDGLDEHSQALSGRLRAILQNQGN
UCH37 DUB inh – inhibitors of human UCH37 deubiquitinase, primary screen, biochemical, Ub-AMC cleavage, fluorescence. Ubiquitin carboxyl-terminal hydrolase isozyme L5 (Homo sapiens), Q9Y5K5. purified proteasome/UCH37. inhibition, % (no concentration beside the values). actives 0.33% (n = 330,000). AID 588478, 2011;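 active = mean inhibition over replicate wells above about 20%, limit read from the data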
Target sequence (Q9Y5K5 whole entry, looked up): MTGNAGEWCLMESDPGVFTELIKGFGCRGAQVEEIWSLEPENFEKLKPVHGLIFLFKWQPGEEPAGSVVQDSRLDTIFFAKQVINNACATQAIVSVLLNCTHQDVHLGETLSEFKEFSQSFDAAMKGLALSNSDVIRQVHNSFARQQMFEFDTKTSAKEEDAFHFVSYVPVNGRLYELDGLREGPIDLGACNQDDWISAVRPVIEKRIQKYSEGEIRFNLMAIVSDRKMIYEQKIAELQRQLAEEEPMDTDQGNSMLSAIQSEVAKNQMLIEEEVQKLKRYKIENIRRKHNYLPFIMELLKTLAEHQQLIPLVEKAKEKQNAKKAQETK
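Material: Human UCH37 enzyme supplied as purified proteasome complex | Schedule: 30 min compound-proteasome preincubation then 25 min substrate reaction, room temperature | Detection: AMC fluorescence from Ub-AMC cleavage, excitation 355 nm, emission 460 nm | Benchmarks: Wells without proteasome as full block, compound-free enzyme plus substrate as uninhibited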
Arr AP2 block – inhibitors of beta-arrestin/AP2 binding, primary screen, biochemical, GPCR trafficking, flow cytometry; FITC-arrestin peptide / GST-AP2 beads; AP2 beta2 appendage carries R879A mutation; inhibition, % at 10 µM; actives 0.31% (n = 340,000); beta-arrestin 1 C-terminal peptide binding to AP2 beta2-adaptin appendage (human);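 active = inhibition above a set limit, near 3 SD of compounds lacking own fluorescence, cut at about 54% in these data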
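Material – GST-tagged AP2 beta2-adaptin appendage (R879A) on 4 µm glutathione beads · Probe or stimulus – fluorescein-tagged arrestin peptide at 50 nM final · Timing – 12 min plus 1 h, RT · Detection – bead flow cytometry, FITC channel · Read-out basis – inhibition as reduced fluorescein signal on beads, percent · Medium – PBS plus Tween 20 (0.05%) and BSA (0.1%)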
A number is an active result; - = inactive; . = not tested or not shown.

SMILES | PolyA inh | A3G deaminase | AHR act | APOBEC3A inh | UCH37 DUB inh | Arr AP2 block
CCOC(=O)c1ccc(NC(=O)CSc2nnc(CNc3ccc(OC)cc3)n2C)cc1 | - | - | 59 | - | - | -
COc1cc(-c2cc(=O)c3ccccc3o2)ccc1O | - | - | 77.4 | - | - | -
Cc1c(C(=O)Nc2ccccn2)oc2c(Cl)cccc12 | - | - | 74 | - | - | -
CCOc1ccc(C=NOCC(=O)Nc2ccc3c(c2)OCO3)cc1 | . | . | . | . | - | .
Cc1cccc(CN(CC(=O)NN=Cc2cccs2)S(=O)(=O)c2ccc(Cl)cc2)c1 | . | . | . | . | - | .
NC(=O)c1nsc(C(=O)N(c2ccc(F)cc2)C(C(=O)NCC2CCCO2)c2c[nH]c3ccccc23)c1N (stereo not drawn) | - | - | 74 | - | - | -
NC(=S)N/N=C/c1ccc(-c2ccc(Cl)c(Cl)c2)o1 | - | - | 48 | - | . | -
COc1cccc(NC(=O)c2ccc(NCCCN3CCC(C)CC3)c([N+](=O)[O-])c2)c1 | - | - | - | - | - | -
FCCCOc1ccc(C=NOCc2ccc(Cl)cc2)cc1 | . | . | . | . | - | .
CC(C)(C)OC(=O)NCCC(=O)NN=Cc1cccc2cccnc12 | . | . | . | . | - | .
CCN(CC)C(=O)c1ccc2c(c1[N+](=O)[O-])C(=O)c1ccccc1C2=O | - | - | 78 | - | . | .
CC(C)n1c(O)c(/C=C2\C=Nc3ccccc32)sc1=Nc1ccccc1 | - | - | - | - | - | -
C/C(C=NNC(=O)c1c(Br)cnn1C)=C\c1ccccc1 | . | . | . | . | - | .
CCCCC[C@H]1CN(C2CCCCC2)C(=O)[C@@H]1CC(=O)NCc1ccccc1 | - | - | - | - | 32.4 | -
Cc1cccc(N=C2NC(=O)S/C2=C\c2ccco2)c1 | - | - | 68 | - | - | -
Fc1ccc(-c2csc(Nc3ccccn3)n2)c(F)c1 | - | - | 78 | - | - | -
COc1ccc(-c2cc(=O)c3ccccc3[nH]2)cc1 | - | - | - | - | - | -
Cn1cc(S(=O)(=O)N2CCN(c3ccccc3F)CC2)c(=O)n(C)c1=O | - | - | - | - | - | -
Nc1nc2ccccc2n1N=Cc1ccc([N+](=O)[O-])s1 | . | . | . | . | - | .
Oc1ccccc1C=Nn1c2ccccc2c2ccccc21 | . | . | . | . | - | .
CCCC(=O)Nc1ccc(C(=O)Nc2cc(C(F)(F)F)ccc2Cl)cc1 | - | - | 63 | - | - | -
O=C(Nc1ccc2c(c1)OCO2)N1CCCc2ccccc21 | - | - | 56 | - | - | -
COc1ccc(Br)cc1C(=O)Nc1ccc(Cc2ccncc2)cc1 | - | - | 59 | - | - | -
CC(=NNC(=O)NC1CCCCC1)c1ccc(Cl)s1 | . | . | . | . | - | .
N#CCSc1n[nH]c2nc3c(c(=O)n12)C1(CCCC1)Cc1ccccc1-3 | - | - | 52 | - | - | -
SMILES | PolyA inh | A3G deaminase | AHR act | APOBEC3A inh | UCH37 DUB inh | Arr AP2 block
NC(=O)C(=O)NN=C1CCc2ccccc21 | . | . | . | . | - | .
COc1ccccc1-c1nnc(NC(=O)OCC(C)C)s1 | - | - | 64 | - | - | -
O=[N+]([O-])c1ccc(/C=N/Nc2ccc3ccccc3c2)o1 | - | - | 76 | - | . | -
O=C(N/N=C/c1ccccn1)c1cc(-c2cccc3ccccc23)n[nH]1 | - | - | 70 | - | . | -
O=C(NCC1CCCO1)c1cc(-c2ccncc2)nc2ccccc12 (stereo not drawn) | . | - | . | - | - | -
Nc1nnnn1CC(=O)NN=Cc1cc([N+](=O)[O-])ccc1O | . | . | . | . | - | .
N#CCC(=O)NN=Cc1cn(Cc2ccc(Cl)cc2Cl)c2ccccc12 | . | . | . | . | - | .
Cc1ccc(N2C(=O)c3ccc(N)cc3C2=O)cc1 | - | - | 51 | - | - | -
CCCC(C)NC(=O)CSc1nc2ccc(C)cc2[nH]1 (stereo not drawn) | - | - | 51 | - | - | -
CCC(=O)c1ccc(Oc2nc3c(c(=O)n(C)c(=O)n3C)n2CC)cc1 | - | - | 60.8 | - | - | -
O=C(NN=Cc1ccccn1)c1ccc(S(=O)(=O)N2CCCCCC2)cc1 | . | . | . | . | - | .

High-throughput results deposited in PubChem by several laboratories.
